Reference: ChEMBL document CHEMBL1649083, “Discovery of novel inhibitors of the NorA multidrug transporter of Staphylococcus aureus” (2011)

The compounds below were run against T1, Quinolone resistance protein NorA (Staphylococcus aureus) (UniProt P0A0J7) (assay: Inhibition of NorA in Staphylococcus aureus 1199B assessed as reduction in ethidium bromide efflux at 50 uM by fluorimetry after 5 mins).
T1 sequence (whole entry): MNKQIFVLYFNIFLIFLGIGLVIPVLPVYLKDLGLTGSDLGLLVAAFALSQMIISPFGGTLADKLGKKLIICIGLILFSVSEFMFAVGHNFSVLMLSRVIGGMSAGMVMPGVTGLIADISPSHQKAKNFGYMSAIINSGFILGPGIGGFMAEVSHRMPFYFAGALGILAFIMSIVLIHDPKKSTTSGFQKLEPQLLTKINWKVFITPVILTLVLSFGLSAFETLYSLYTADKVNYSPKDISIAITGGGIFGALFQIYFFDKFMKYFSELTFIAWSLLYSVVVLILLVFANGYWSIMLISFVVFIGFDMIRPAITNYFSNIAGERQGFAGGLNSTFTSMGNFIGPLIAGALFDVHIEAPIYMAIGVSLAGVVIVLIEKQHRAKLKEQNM
How it was run: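 S. aureus SA-1199B (NorA overexpressing via promoter up-mutation; GrlA A116E), EtBr-loaded cells. EtBr loss measured fluorometrically over a 5 min time course, in duplicate, as mean total efflux. Percent reduction calculated versus efflux without compound. Test compound at 50 μM; increasing concentrations were also run for dose-response profiles.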

`COc1ccccc1C1=Nc2ccccc2SC1` and `c1ccc(C2=Nc3ccccc3SC2)cc1` are the same in inhibition: 0% for the first, 0% for the second.

Compared with `CCCOc1ccc(-c2cc(=O)c3cc(OC)c(O)cc3n2C)cc1`, `CCCOc1ccc(-c2cc(=O)c3cc(OC)c(OC)cc3n2C)cc1` is lower in inhibition: 9.1% for the first, 0% for the second.

Going from `Cn1c(-c2ccc(OCCN3CCOCC3)cc2)cc(=O)c2ccccc21` to `Cn1c(-c2ccc(OCCN3CCCCC3)cc2)cc(=O)c2ccccc21`, the inhibition rises from 0% to 19.8%.

Going from `COc1cccc(CNC(C)C(O)c2ccccc2)c1` (centres undefined) to `COc1ccccc1CNCc1cccc(C(F)(F)F)c1`, the inhibition rises from 2.8% to 30%.

First: CCCOc1ccc(-c2cc(O)c3ccccc3n2)cc1
Second: CCCOc1ccc(-c2cc(OCCN(CC)CC)c3ccccc3n2)cc1
The inhibition of the first is lower: 0% for the first, 93.4% for the second.

Compared with `COc1cc2c(=O)cc(-c3ccccc3)n(C)c2cc1OC`, `COc1cc2c(=O)cc(-c3ccc(O)cc3)n(C)c2cc1OC` is lower in inhibition: 9.4% for the first, 0% for the second.

Going from `COc1cc(/C=C2\S/C(=N\c3ccccc3)N([C@@H]3CCCC[C@@H]3C)C2=O)ccc1OCC(=O)O` to `COCCN1C(=O)/C(=C/c2ccc(O[C@@H](C)C(=O)O)c(OC)c2)S/C1=N\c1ccccc1`, the inhibition falls from 32.6% to 10.6%.

Going from `CCCCOc1ccc([C@H]2C(C#N)=C(N)Oc3cc(N(CC)CC)ccc32)cc1` to `CCCOc1ccc(-c2cc(=O)c3ccccc3n2CCN(CC)CC)cc1`, the inhibition rises from 20.5% to 57.3%.

First: CCOC(=O)c1cn(C2CC2)c2cc(N3CCC4=C(C3)/C(=N/O)C(C)CS4)c(F)cc2c1=O (centres undefined)
Second: CCOC(=O)c1cn(C2CC2)c2cc(N3CCC4=C(C3)/C(=N/O)C(C)CS4)c(N)cc2c1=O (centres undefined)
The inhibition of the first is lower: 22.5% for the first, 91.2% for the second.

Going from `CCOC(=O)c1cn(C2CC2)c2cc(N3CCC4=C(C3)C(=O)CCS4)c(N)cc2c1=O` to `CCOC(=O)c1cn(C2CC2)c2cc(N3CCC4=C(C3)/C(=N/OC)CCS4)c(N)cc2c1=O`, the inhibition rises from 35.7% to 74.5%.

Going from `Fc1ccc([C@@H]2CCNC[C@H]2COc2ccc3c(c2)OCO3)cc1` to `CN1CC[C@H](c2ccc(F)cc2)[C@@H](COc2ccc3c(c2)OCO3)C1`, the inhibition rises from 73% to 85%.

Going from `CN1CCN(CCCN2c3ccccc3Sc3ccc(Cl)cc32)CC1` to `OCCN1CCN(CCCN2c3ccccc3Sc3ccc(C(F)(F)F)cc32)CC1`, the inhibition falls from over 78% to 75%.

Going from `O=C1NC(=O)/C(=C/c2ccc(-c3cc(C(=O)O)ccc3Cl)o2)S1` to `CN1C(=O)S/C(=C/c2ccc(-c3cc(C(=O)O)ccc3Cl)o2)C1=O`, the inhibition rises from 15.5% to 20.9%.

Going from `C[C@H](O)c1cccc(NC(=O)CC(c2ccccc2)c2ccccc2)c1` to `O=C(O)c1ccc(N2C(=O)C[C@@H](S/C(=N\c3ccccc3)Nc3ccccc3)C2=O)cc1`, the inhibition falls from 31.4% to 0%.

Compared with `CCOC(=O)c1cn(C2CC2)c2cc(N3CCNCC3)c(F)cc2c1=O`, `CCOC(=O)c1cn(C2CC2)c2cc(N3CCC4=C(C3)/C(=N/OC)C(C)CS4)c(F)cc2c1=O` (centres undefined) is higher in inhibition: 20.8% for the first, 86.9% for the second.

First: CCN(CC)CCOc1ccc(-c2cc(=O)c3ccccc3n2C)cc1
Second: CN(C)CCOc1ccc(-c2cc(=O)c3ccccc3n2C)cc1
The inhibition of the first is lower: 1.7% for the first, 4.4% for the second.

First: CCOC(=O)C1SC(NC(=S)NC(=O)c2ccccc2)=NC1C (centres undefined)
Second: Cc1ccc(N(CC(=O)Nc2ccc(C(N)=O)cc2)S(=O)(=O)c2ccccc2)cc1C
The inhibition of the first is higher: 23.2% for the first, 0.6% for the second.

Going from `CCOC(=O)c1cn(C2CC2)c2c(C)c(N3CCC4=C(C3)C(=O)CCS4)c(N)cc2c1=O` to `CCOC(=O)c1cn(C2CC2)c2c(C)c(N3CCC4=C(C3)/C(=N/O)CCS4)c(N)cc2c1=O`, the inhibition falls from 36.8% to 36.2%.

Going from `Cc1ccc(S(=O)(=O)Nc2ccc3[nH]c(-c4ccco4)nc3c2)cc1` to `Cc1ccc(S(=O)(=O)Nc2ccc3c(c2)nc(C)n3Cc2ccccc2)cc1`, the inhibition falls from 67.5% to 30.6%.

Going from `N#Cc1c(C(F)(F)F)cc(Cc2ccccc2)nc1SCc1ccc(C(=O)O)cc1` to `N#Cc1c(SCc2ccc(C(=O)O)cc2)nc2c(c1C(F)(F)F)CCCCC2`, the inhibition rises from 41.8% to 67.1%.

Compared with `COc1cc(/C=C2/SC(Nc3ccccc3F)=NC2=O)ccc1OCC(=O)O`, `COc1cc(/C=C2\S/C(=N\c3ccccc3)N(c3ccccc3)C2=O)cc(Cl)c1OCC(N)=O` is higher in inhibition: 11.9% for the first, 18.3% for the second.

Going from `COc1ccc(OC[C@@H]2CN(C)CC[C@H]2c2ccccc2)cc1` (relative stereo) to `COc1ccc(OC[C@H]2CN(C)CC[C@@H]2c2ccccc2)cc1`, the inhibition falls from 50% to 47%.

First: CCOC(=O)c1cn(C2CC2)c2c(C)c(N3CCC4=C(C3)/C(=N/OC)C(C)CS4)c(N)cc2c1=O (centres undefined)
Second: CCOC(=O)c1cn(C2CC2)c2c(C)c(N3CCC4=C(C3)/C(=N/O)C(C)CS4)c(N)cc2c1=O (centres undefined)
The inhibition of the first is lower: 21.4% for the first, 90% for the second.

Compared with `CCCOc1ccc(C2=CSc3ccccc3N2C)cc1`, `CCCOc1ccc(-c2cc(=O)c3ccccc3n2C)cc1` is higher in inhibition: 0% for the first, 3.9% for the second.

First: CCCOc1ccc(-c2cc(=O)c3ccccc3o2)cc1
Second: CCCOc1ccc(-c2cc(=O)c3ccccc3s2)cc1
The inhibition of the first is higher: 32.4% for the first, 6.3% for the second.

Going from `CCOC(=O)Nc1ccc2c(c1)N(C(=O)CCN1CCN(CCO)CC1)c1ccccc1CC2` to `OCCN1CCN(CC/C=C2/c3ccccc3Sc3ccc(C(F)(F)F)cc32)CC1`, the inhibition rises from 0% to 82%.

Going from `CCOC(=O)c1cn(C2CC2)c2cc(N3CCC4=C(C3)C(=O)C(C)CS4)c(N)cc2c1=O` (centres undefined) to `CCOC(=O)c1cn(C2CC2)c2cc(N3CCC4=C(C3)/C(=N/OC)C(C)CS4)c(N)cc2c1=O` (centres undefined), the inhibition falls from 63.5% to 19.7%.

Going from `CCCOc1ccc(-c2cc(=O)c3ccccc3n2CCN2CCCCC2)cc1` to `CCCOc1ccc(-c2cc(OCCN3CCCCC3)c3ccccc3n2)cc1`, the inhibition rises from 75.1% to 88.5%.

First: CCC(C)N1C(=O)S/C(=C\c2ccc(N3CCCC3)o2)C1=O (centres undefined)
Second: CCC(C)N1C(=O)S/C(=C\c2ccc(-c3cc(C(=O)O)ccc3Cl)o2)C1=O (centres undefined)
The inhibition of the first is lower: 0% for the first, 74.7% for the second.

Going from `Cc1sc([C@@H]2C(C#N)=C(N)OC3=C2C(=O)CC(C)(C)C3)cc1COc1ccc(Br)cc1` to `CCOc1cc(C2C(C#N)=C(N)Oc3[nH]nc(C)c32)ccc1OCc1cccc(F)c1` (single isomer, unassigned), the inhibition rises from 0% to 4.9%.

Compared with `CC(C)Oc1ccc(-c2cc(=O)c3ccccc3n2C)cc1`, `COc1ccc(-c2cc(=O)c3ccccc3n2C)cc1` is lower in inhibition: 10.3% for the first, 0% for the second.

First: Cc1c(NS(=O)(=O)c2ccc(F)cc2)c(=O)n(-c2ccccc2)n1C
Second: Cc1ccc(S(=O)(=O)Nc2ccc3c(c2)ncn3-c2ccccc2)cc1
The inhibition of the first is higher: 3.2% for the first, 0% for the second.

Going from `CSc1ccc2c(c1)N(CCC1CCCCN1C)c1ccccc1S2` (centres undefined) to `CN(C)CCCN1c2ccccc2Sc2ccc(Cl)cc21`, the inhibition falls from over 88% to 76%.

First: N#Cc1c(-c2ccc(F)cc2)cc(-c2ccccc2)nc1SCC(=O)N1CCC[C@@H]1C(=O)O
Second: O=C(CSc1nnc(CNc2ccc(F)cc2)o1)N1c2ccccc2Sc2ccccc21
The inhibition of the first is higher: 36.3% for the first, 11.5% for the second.

Compared with `CCOC(=O)c1cn(C2CC2)c2c(C)c(N3CCC4=C(C3)C(O)CCS4)c(N)cc2c1=O` (centres undefined), `CCOC(=O)c1cn(C2CC2)c2cc(N3CCC4=C(C3)C(O)CCS4)c(N)cc2c1=O` (centres undefined) is lower in inhibition: 47.3% for the first, 26.3% for the second.

Compared with `CCc1c(O)nc(SCC(=O)Nc2nc3ccccc3s2)[nH]c1=O`, `Cn1c(-c2ccccc2)cc(=O)c2cc(O)c(O)cc21` is lower in inhibition: 19.1% for the first, 0% for the second.

Going from `CCOC(=O)CCCSc1nc2c(c(C(F)(F)F)c1C#N)CC(C)CC2` (centres undefined) to `CCOC(=O)CCSc1nc2c(c(C(F)(F)F)c1C#N)CC(C(C)(C)C)CC2` (centres undefined), the inhibition falls from 48.6% to 25.2%.

Compared with `COc1ccc(/C=C/C(=O)NCCc2c[nH]c3ccccc23)cc1OC`, `C=CCOc1c(I)cc(/C=C2\C(=O)N(c3ccc(C(=O)O)cc3)N=C2c2ccccc2)cc1OC` is lower in inhibition: 84% for the first, 3.8% for the second.

First: CC(C)N1C(=O)S/C(=C/c2cc(Br)ccc2OCc2ccc(C(=O)O)cc2)C1=O
Second: CCC(C)N1C(=O)S/C(=C/c2ccc(C(=O)O)cc2)C1=O (centres undefined)
The inhibition of the first is higher: 3.1% for the first, 0% for the second.

Going from `CCN(CC)CCOc1cc(-c2ccc(OCCN3CCCCC3)cc2)nc2ccccc12` to `CCOc1ccc(-c2cc(=O)c3ccccc3n2C)cc1`, the inhibition falls from 65.6% to 10.8%.

Going from `OCCN1CCN(CC/C=C2\c3ccccc3Sc3ccc(C(F)(F)F)cc32)CC1` to `Cc1ccc(N2CCN(C3=Nc4cc(Cl)ccc4Oc4ccccc43)CC2)cc1`, the inhibition falls from 72% to 35.1%.

Compared with `N#Cc1c(SCc2ccc(Cl)nc2)nc2c(c1C(F)(F)F)CCCC2`, `Cc1ccc(-n2c(SCc3ccc(C(=O)O)cc3)nnc2-c2ccc(Cl)cc2)cc1` is lower in inhibition: 41.3% for the first, 1.3% for the second.

First: CCOc1ccc(C2C(C(=O)Nc3cccnc3)=C(C)Nc3nc(CCCO)nn32)cc1OC (centres undefined)
Second: Cn1c(-c2ccc(O)cc2)cc(=O)c2cc(O)c(O)cc21
The inhibition of the first is higher: 14.8% for the first, 0% for the second.

`c1ccc(CCN(Cc2ccccc2)Cc2cccc(OCc3ccccc3)c2)cc1` and `Cn1c(-c2ccc(O)cc2)cc(=O)c2ccccc21` are the same in inhibition: 0% for the first, 0% for the second.

Going from `Cc1ccc([C@H]2C(C#N)=C(N)Oc3cc(C)oc(=O)c32)o1` to `CCOC(=O)c1cn(C2CC2)c2c(C)c(N3CCC4=C(C3)C(=O)C(C)CS4)c(N)cc2c1=O` (centres undefined), the inhibition rises from 0% to 50.5%.

Compared with `CCOC(=O)c1cn(C2CC2)c2c(C)c(N3CCC4=C(C3)/C(=N/OC)CCS4)c(N)cc2c1=O`, `Cc1cc(C)cc(/N=C2\S/C(=C\c3ccc(C(=O)O)cc3)C(=O)N2c2cc(C)cc(C)c2)c1` is higher in inhibition: 54.4% for the first, 55% for the second.

`NS(=O)(=O)c1ccc(NC2=NC(=O)C(CC(=O)O)S2)cc1` (centres undefined) and `Fc1ccc(C2=Nc3ccccc3SC2)cc1` are the same in inhibition: 0% for the first, 0% for the second.
